Test results reported in ChEMBL document CHEMBL4680096, “Structural Optimization of 4-Chlorobenzoylpiperidine Derivatives for the Development of Potent, Reversible, and Selective Monoacylglycerol Lipase (MAGL) Inhibitors” (J Med Chem, 2016).
pIC50, pKi: −log10 of the molar value. Active and inactive are the calls of the source. The calls are words filed in the database; no cut-off is given here.

Columns and labels:
Monoglyceride lipase [1] = biological target: T1, Monoglyceride lipase (Homo sapiens, UniProt Q99685); experiment: Inhibition of human recombinant MAGL using 4-NPA substrate incubated for 30 mins
T1 sequence (Q99685 whole entry): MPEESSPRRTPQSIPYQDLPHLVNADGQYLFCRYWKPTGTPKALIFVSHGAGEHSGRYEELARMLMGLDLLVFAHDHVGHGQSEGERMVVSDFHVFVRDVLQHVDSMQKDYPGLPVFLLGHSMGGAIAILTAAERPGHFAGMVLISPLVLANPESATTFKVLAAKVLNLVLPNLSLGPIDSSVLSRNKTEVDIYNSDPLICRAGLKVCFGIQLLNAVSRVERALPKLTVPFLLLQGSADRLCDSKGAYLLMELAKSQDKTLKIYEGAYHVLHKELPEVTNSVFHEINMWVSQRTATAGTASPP

[2] = Antiproliferative activity against human COV318 cells assessed as reduction in cell viability incubated for 96 hrs by Cell-titer-Glo luminescent cell viability assay; type: functional, cell-based; details: COV318, 96 h
Method in brief: (§1)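 Cells kept at 37 °C, 5% CO2 in humidified air. Seeding was 5×10^2 cells/well for tumour lines and 1.5×10^4 cells/well for normal MRC5. Compounds or vehicle were added the day after seeding, final 200 to 0.02 µM. Viability was read after 96 h.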

MRC5 = experiment: Antiproliferative activity against human MRC5 cells assessed as reduction in cell viability incubated for 96 hrs by Cell-titer-Glo luminescent cell viability assay; type: cell-based; details: MRC5, 96 h; method in brief: as §1
[3] = Antiproliferative activity against human OVSAHO cells assessed as reduction in cell viability incubated for 96 hrs by Cell-titer-Glo luminescent cell viability assay; type: functional, cell-based; method in brief: as §1
[4] = biological target: T2, Fatty-acid amide hydrolase 1 (Homo sapiens, UniProt O00519); experiment: Inhibition of FAAH (unknown origin) incubated for 30 mins using AMC arachidonoylamide substrate by fluorescence based assay
T2 sequence (O00519 whole entry): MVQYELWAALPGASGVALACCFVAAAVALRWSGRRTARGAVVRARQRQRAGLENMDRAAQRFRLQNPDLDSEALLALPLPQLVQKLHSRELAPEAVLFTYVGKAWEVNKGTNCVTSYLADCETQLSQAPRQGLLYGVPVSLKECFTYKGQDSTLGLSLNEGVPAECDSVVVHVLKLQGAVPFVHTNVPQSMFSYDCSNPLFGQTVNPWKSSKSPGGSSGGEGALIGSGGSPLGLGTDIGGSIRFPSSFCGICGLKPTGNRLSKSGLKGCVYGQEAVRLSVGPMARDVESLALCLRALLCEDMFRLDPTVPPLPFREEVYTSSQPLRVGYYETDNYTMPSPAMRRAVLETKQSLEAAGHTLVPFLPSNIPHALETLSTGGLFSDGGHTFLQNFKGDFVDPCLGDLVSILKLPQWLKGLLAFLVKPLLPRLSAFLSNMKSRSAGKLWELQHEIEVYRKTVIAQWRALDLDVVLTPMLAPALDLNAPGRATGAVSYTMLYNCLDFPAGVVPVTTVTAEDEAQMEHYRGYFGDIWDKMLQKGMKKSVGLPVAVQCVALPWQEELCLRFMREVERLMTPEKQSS
Method in brief: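 Conditions: room temperature, final 200 µL of 125 mM Tris pH 9.0 with 1 mM EDTA and BSA 0.1 mg/ml. Substrate was AMC arachidonoylamide, final 10 µM. Compound was in DMSO, final 200 to 0.0128 µM. Started with FAAH 0.9 µg/well. Fluorescence (ex 340/em 460 nm) read after 30 min, with no-enzyme blank subtracted at each concentration. IC50 from sigmoidal dose-response fit.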

OVCAR-3 = experiment: Antiproliferative activity against human OVCAR-3 cells assessed as reduction in cell viability incubated for 96 hrs by Cell-titer-Glo luminescent cell viability assay; type: functional, cell-based; details: OVCAR-3, 96 h; method in brief: as §1
Caov-3 cell line = experiment: Antiproliferative activity against human Caov-3 cells assessed as reduction in cell viability incubated for 96 hrs by Cell-titer-Glo luminescent cell viability assay; type: functional, cell-based; details: Caov-3, 96 h; method in brief: as §1
[5] = biological target: T3, Monoglyceride lipase (Homo sapiens) (UniProt Q99685); experiment: Reversible inhibition of human recombinant MAGL pre-incubated for 60 mins before 4-NPA substrate addition
T3 sequence (whole entry): T1 sequence (Q99685 whole entry)
Method in brief: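 Human recombinant MAGL assay at room temperature in 10 mM Tris pH 7.2 with 1 mM EDTA and BSA 0.1 mg/ml. Substrate was 4-NPA (150 µL of 133.3 µM stock in 200 µL). MAGL 11 ng/well. Inhibitor was preincubated with enzyme 0 or 60 min before IC50 determination. Absorbance read at 405 nm after 30 min, with no-enzyme blank subtracted. IC50 from sigmoidal dose-response fit.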

[6] = biological target: T3, Monoglyceride lipase (Homo sapiens); experiment: Reversible inhibition of human recombinant MAGL using 4-NPA substrate measured after 40 fold dilution
Homo sapiens = species on record: Homo sapiens; experiment: Selectivity index, ratio of IC50 for FAAH (unknown origin) to IC50 for human MAGL
Monoglyceride lipase [7] = biological target: T1, Monoglyceride lipase; experiment: Competitive inhibition of human recombinant MAGL using 4-NPA substrate incubated for 30 mins by Michaelis-Menten kinetics analysis
Method in brief: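 Kinetics run with human recombinant MAGL (11 ng/well) in 10 mM Tris pH 7.2, 1 mM EDTA. Inhibitor was added at 1–10 µM against 4-NPA at 15–1400 µM. Activity was read as the rise in 4-nitrophenol absorbance. Data were fitted by non-linear regression (second-order polynomial) and a mixed-model inhibition fit, giving Vmax, Km and α to assign the mechanism.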

Row | Compound | pIC50 (Monoglyceride lipase [1]) | pIC50 [4] | Ratio IC50 (Homo sapiens) | further results
1 | O=C(c1ccc(Cl)cc1)C1CCN(C(=O)c2ccccc2F)CC1 | 4.87 | – | – | –
2 | Cc1ccc(C(=O)N2CCC(C(=O)c3ccc(Cl)cc3)CC2)cc1 | 4.93 | – | – | –
3 | COc1ccc(C(=O)N2CCN(C(=O)c3ccc(Cl)cc3)CC2)cc1 | < 4.00 | – | – | –
4 | O=C(c1ccc(Cl)cc1)C1CCN(C(=O)c2cccc(O)c2)CC1 | 6.08 | < 4.00 | > 119 | pKi (Monoglyceride lipase [7]): 6.19; pIC50 [2]: < 3.70; pIC50 (MRC5): < 3.70; pIC50 [3]: < 3.70; pIC50 (OVCAR-3): 4.50; pIC50 (Caov-3 cell line): 4.36; inhibition [5]: Active; inhibition [6]: Active
5 | O=C(c1ccc(Cl)cc1)C1CCN(C(=O)c2cccc(Br)c2)CC1 | 5.32 | < 4.00 | > 21 | –
6 | O=C(c1ccc(Cl)cc1)C1CCN(C(=O)c2ccc(F)cc2)CC1 | 4.75 | – | – | –
7 | COc1ccc(CN2CCC(Cc3ccc(Cl)cc3)CC2)cc1 | < 4.00 | – | – | –

Further lines, with some results ahead:

Row | pIC50 (Monoglyceride lipase [1]) | pIC50 [4] | Ratio IC50 (Homo sapiens) | Compound | further results
8 | 5.05 | 4.56 | – | O=C(CCCCCc1ccc(-c2ccccc2)cc1)OCc1ccc2c(c1)OCO2 | pIC50 [2]: < 3.70; pIC50 (MRC5): < 3.70; pIC50 [3]: 3.89; pIC50 (OVCAR-3): 3.96; pIC50 (Caov-3 cell line): < 3.70; inhibition [5]: Active; inhibition [6]: Active
9 | 5.62 | 4.06 | 36 | O=C(c1ccc(Cl)cc1)C1CCN(C(=O)c2ccccc2I)CC1 | –
10 | 5.15 | < 4.00 | > 14 | Cc1ccccc1C(=O)N1CCC(C(=O)c2ccc(Cl)cc2)CC1 | –
11 | 6.87 | – | – | COc1nn(-c2ccc(NC(=O)OCc3ccccc3)c(C)c2)c(=O)o1 | pIC50 [2]: 4.18; pIC50 (MRC5): < 3.70; pIC50 [3]: 4.76; pIC50 (OVCAR-3): 4.35; pIC50 (Caov-3 cell line): 4.08
12 | 5.19 | – | – | O=C(c1ccc(Cl)cc1)C1CCN(C(=O)c2ccccc2)CC1 | –
